A short description of series [1]: Partition coefficient, log D in phosphate buffer at pH 7.2 to 7.4 by extractive method. The note with it: octanol/water. In kind it is physicochemical. In outline: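 Batch n-octanol–buffer extraction of the 18F-labelled tracer. Buffers were 50 mM Sørensen phosphate pH 7.2, Dulbecco's PBS pH 7.2, and 30 mM Tris-HCl pH 7.4. n = 3 per buffer system.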
A short description of series [2]: Partition coefficient, log D at pH 7.2 to 7.4 by HPLC Supelcosil. In kind it is physicochemical. The note with it: octanol/water. In outline: (§1)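 HPLC log D on Multisorb RP18-7 or Supelcosil ABZ+ Plus columns. Gradient from 5% MeCN + 20 mM ammonium acetate to 80% MeCN + 20 mM ammonium acetate over 55 min at 1 ml/min. n ≥ 3 per standard or sample.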
Series [3] is described as follows: Partition coefficient, log D at pH 7.2 to 7.4 by HPLC Multisorb. In kind it is physicochemical. The note with it: octanol/water. The procedure, abridged:
as §1

Another series concerns Cortex. Kind of series: Stability in rat cortex at pH 7.2 to 7.4 after 120 mins. In kind it is ADME, tissue-based. The note with it: buffer, pH 7.2, 2 h. The procedure, abridged: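 18F tracer incubated at 37 °C in rat cortex homogenate in Tris-HCl, pH 7.2–7.4, for up to 120 min. Sampled every 30 min and analysed by radio-HPLC and TLC.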
Series [4] is described as follows: Stability in aqueous sodium hydroxide at 80 degC after 30 mins. It counts as physicochemical. The note with it: buffer, 0.5 h. In outline:
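18F tracer held in 0.1 or 1.3 M aqueous NaOH at 80 °C. Analysed by radio-HPLC and TLC.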

For series [5], the target named is T1, Sodium-dependent serotonin transporter (Homo sapiens, UniProt P31645). The experiment in a line: biochemical. In kind it is cell-based, HEK293.
Target sequence in this assay (P31645 whole entry): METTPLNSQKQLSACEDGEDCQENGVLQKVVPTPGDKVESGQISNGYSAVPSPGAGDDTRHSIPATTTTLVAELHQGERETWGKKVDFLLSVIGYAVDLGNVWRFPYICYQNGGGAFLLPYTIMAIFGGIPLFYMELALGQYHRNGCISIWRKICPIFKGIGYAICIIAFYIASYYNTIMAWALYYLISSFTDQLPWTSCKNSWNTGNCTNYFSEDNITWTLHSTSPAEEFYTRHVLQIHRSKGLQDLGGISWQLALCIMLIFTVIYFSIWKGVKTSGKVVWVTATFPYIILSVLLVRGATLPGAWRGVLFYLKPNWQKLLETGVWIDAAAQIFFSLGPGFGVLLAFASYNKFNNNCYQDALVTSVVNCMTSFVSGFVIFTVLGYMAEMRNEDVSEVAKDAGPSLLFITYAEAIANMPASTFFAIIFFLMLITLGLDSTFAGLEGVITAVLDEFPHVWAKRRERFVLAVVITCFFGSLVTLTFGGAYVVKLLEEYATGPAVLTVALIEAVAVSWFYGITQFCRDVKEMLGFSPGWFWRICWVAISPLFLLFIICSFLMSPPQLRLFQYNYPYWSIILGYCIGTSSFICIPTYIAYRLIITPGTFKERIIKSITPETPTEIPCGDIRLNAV
The target in series [6] is T1, Sodium-dependent serotonin transporter. The experiment in a line: biochemical. In kind it is cell-based, HEK293. This is another data set of the same source.
Target sequence in this assay (P31645 whole entry): as above
Series [7] has as its target Sodium-dependent noradrenaline transporter (Homo sapiens, UniProt P23975). The experiment in a line: Displacement of [3H]nisoxetine from human NET expressed in HEK293 cells. It counts as cell-based. In outline: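 Homogenate of HEK293 cells stably expressing hNET, in 50 mM Tris-HCl pH 7.4, 120 mM NaCl, 5 mM KCl. Incubated with 0.5 nM [3H]nisoxetine (KD 6.77 nM) and 6-12 test concentrations at 21 °C for 60 min. Nonspecific binding with 100 µM protriptyline. IC50 from triplicates per experiment; Ki calculated.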
On the technique in general: Displacement assays read how much labelled ligand stays bound in the presence of the test substance.

Series [8] concerns the target Sodium-dependent dopamine transporter (Homo sapiens, UniProt Q01959). Kind of series: Displacement of [3H]WIN-35428 from human DAT expressed in HEK293 cells. In kind it is cell-based. The procedure, abridged:
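Homogenate of HEK293 cells stably expressing hDAT, in 50 mM Tris-HCl pH 7.4, 100 mM NaCl. Incubated with 0.5 nM [3H]WIN35,428 (KD 24.1 nM) and 6-12 test concentrations on ice for 120 min. Nonspecific binding with 10 µM GBR12909. IC50 from triplicates per experiment; Ki calculated.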

The target in series [9] is T2, 5-hydroxytryptamine receptor 1A (Rattus norvegicus, UniProt P19327).
T2 sequence (P19327 whole entry): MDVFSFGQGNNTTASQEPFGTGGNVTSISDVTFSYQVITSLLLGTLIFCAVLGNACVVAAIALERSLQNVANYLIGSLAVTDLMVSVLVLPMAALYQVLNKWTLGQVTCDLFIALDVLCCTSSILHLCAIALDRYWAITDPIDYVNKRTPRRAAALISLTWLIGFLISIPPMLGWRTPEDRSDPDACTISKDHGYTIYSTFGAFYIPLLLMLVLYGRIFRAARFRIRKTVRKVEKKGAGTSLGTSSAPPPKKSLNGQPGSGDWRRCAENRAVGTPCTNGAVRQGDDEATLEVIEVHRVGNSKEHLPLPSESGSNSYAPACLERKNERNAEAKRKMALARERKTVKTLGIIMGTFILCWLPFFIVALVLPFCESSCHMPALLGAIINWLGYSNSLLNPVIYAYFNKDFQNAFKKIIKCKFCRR
The experiment in a line: Displacement of [3H]8-OH-DPAT from 5HT1A receptor in rat cortical membrane. It counts as cell membranes. In outline:
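Rat cortical membrane homogenate diluted in 50 mM Tris-HCl pH 7.4, 4 mM CaCl2, 0.1% ascorbic acid. Incubated with 0.3 nM [3H]-8-OH-DPAT and 6-12 test concentrations at 21 °C for 60 min. Nonspecific binding defined with 10 µM serotonin hydrochloride. IC50 from triplicates per experiment, at least three independent experiments; Ki calculated.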

In series [10] the target is T1, Sodium-dependent serotonin transporter. Kind of series: Ratio of Ki for displacement of [3H]paroxetine to displacement of [3H]citalopram from human SERT expressed in […] cells. In kind it is cell-based.
Target sequence in this assay (P31645 whole entry, looked up): as the sequence (P31645 whole entry) above
A short description of series [11]: Protein binding in rat plasma by acetonitrile precipitation. It counts as ADME, cell-free. The note with it: read-out: PB (converted). The procedure, abridged: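 18F tracer incubated in freshly isolated rat plasma (protein 95 mg/ml) for 30 min at 37 °C. Protein precipitated with MeCN and extracted twice. Centrifuged at 2000g for 30 min at room temperature; n = 3.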

Sodium-dependent noradrenaline transporter, sequence (P23975 whole entry): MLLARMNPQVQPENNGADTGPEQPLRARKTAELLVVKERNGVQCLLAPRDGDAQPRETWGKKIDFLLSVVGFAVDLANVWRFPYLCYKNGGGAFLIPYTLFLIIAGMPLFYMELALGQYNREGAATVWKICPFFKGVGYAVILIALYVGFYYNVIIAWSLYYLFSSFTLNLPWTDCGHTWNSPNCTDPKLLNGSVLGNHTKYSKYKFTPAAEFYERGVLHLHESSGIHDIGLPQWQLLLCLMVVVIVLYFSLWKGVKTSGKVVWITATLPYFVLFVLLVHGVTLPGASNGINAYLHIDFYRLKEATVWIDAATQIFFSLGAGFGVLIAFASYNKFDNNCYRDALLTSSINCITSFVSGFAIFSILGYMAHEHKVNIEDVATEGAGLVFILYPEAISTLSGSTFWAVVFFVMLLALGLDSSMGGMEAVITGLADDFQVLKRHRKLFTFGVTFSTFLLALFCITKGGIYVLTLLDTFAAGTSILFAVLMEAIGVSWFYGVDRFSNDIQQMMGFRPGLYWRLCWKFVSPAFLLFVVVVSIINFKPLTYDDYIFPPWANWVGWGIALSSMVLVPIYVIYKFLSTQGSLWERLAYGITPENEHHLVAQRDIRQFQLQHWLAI
Sodium-dependent dopamine transporter, sequence (Q01959 whole entry): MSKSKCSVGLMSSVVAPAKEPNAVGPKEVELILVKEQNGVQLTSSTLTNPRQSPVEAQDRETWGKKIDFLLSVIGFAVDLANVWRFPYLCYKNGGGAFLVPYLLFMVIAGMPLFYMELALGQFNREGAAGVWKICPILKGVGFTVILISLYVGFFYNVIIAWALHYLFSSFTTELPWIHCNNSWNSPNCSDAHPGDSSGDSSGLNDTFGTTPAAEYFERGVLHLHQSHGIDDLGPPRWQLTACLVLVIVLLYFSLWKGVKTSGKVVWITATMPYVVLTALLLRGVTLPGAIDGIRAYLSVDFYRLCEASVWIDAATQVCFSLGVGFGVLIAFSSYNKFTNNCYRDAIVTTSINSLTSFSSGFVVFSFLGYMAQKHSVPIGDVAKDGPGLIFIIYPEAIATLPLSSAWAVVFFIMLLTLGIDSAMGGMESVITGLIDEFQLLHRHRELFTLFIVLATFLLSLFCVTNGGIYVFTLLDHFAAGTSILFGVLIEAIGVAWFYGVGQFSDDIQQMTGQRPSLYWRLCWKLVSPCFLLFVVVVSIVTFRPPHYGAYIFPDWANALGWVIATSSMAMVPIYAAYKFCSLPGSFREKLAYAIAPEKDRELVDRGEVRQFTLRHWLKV

Take `N#Cc1ccc2[nH]cc([C@H]3CC[C@H](N4CCc5cc(OCCC[18F])ccc5C4)CC3)c2c1`: the logD amounted to 2.36 in [1] and 3.27 in series [3]. Further, the chromatographic logD in series [2] was 2.49. For the same compound, the Stability entry (in the series on Cortex; in series [4]) was “Stable” in each case.
On to `N#Cc1ccc2[nH]cc([C@H]3CC[C@@H](N4CCc5cc(OCCCF)ccc5C4)CC3)c2c1`, for which the inhibitory constant (Ki) in series [5] was found to be 6.16 nM; in series [6], 914 nM; in series [7], 772 nM; in series [8] it was 366 nM; in [9], 5670 nM. Moreover, in series [10], the fold change (FC) came out at 140.
In the case of `N#Cc1ccc2[nH]cc([C@H]3CC[C@@H](N4CCc5ccccc5C4)CC3)c2c1`, the inhibition constant (Ki) is 4.51 nM in series [5]; 189 nM in series [6]; 1430 nM in series [7]; 424 nM in series [8]; greater than 1000 nM in series [9]. For the same compound, in [10], the fold change (FC) came to 41.9.
As for `Cc1ccc(Sc2ccccc2CN(C)C)c(N)c1`, the values for the Ki in [5] and in [6] were 0.73 nM and 2.03 nM, respectively.
For `COc1ccc2c(c1)CCN([C@H]1CC[C@H](c3c[nH]c4ccc(C#N)cc43)CC1)C2`, the inhibitory constant (Ki) in [5] amounted to 73.7 nM; in [6] it was 518 nM; in series [7], 96.7 nM; in series [8], 462 nM; in series [9], 267 nM. The fold change (FC) in series [10] came out at 7.
As to `N#Cc1ccc2[nH]cc([C@H]3CC[C@@H](N4CCc5cc(OCCC[18F])ccc5C4)CC3)c2c1`, the logD in [1] is recorded as 2.47; in [3] it was 3.27. In [11], the fraction unbound is 0.973. Also, in series [2], the chromatographic logD turned out to be 2.54. For the same compound, the Stability result (with Cortex; in [4]) was “Stable” each time.
As to `N#Cc1ccc2[nH]cc([C@H]3CC[C@H](N4CCc5ccccc5C4)CC3)c2c1`, the Ki came out at 90.7 nM in series [5]; 286 nM in series [6]; 184 nM in series [7]; 309 nM in [8]; 2530 nM in series [9]. The fold change (FC) in series [10] stood at 3.2.
Consider `N#Cc1ccc2[nH]cc([C@H]3CC[C@H](N4CCc5cc(OCCCF)ccc5C4)CC3)c2c1`, for which the inhibitory constant (Ki) in series [5] was found to be 327 nM; in [6], 2310 nM; in [7], 102 nM; in [8] it was 343 nM; in series [9] it was 2860 nM. Besides, the fold change (FC) in [10] is 7.1.
`COc1ccc2c(c1)CCN([C@H]1CC[C@@H](c3c[nH]c4ccc(C#N)cc43)CC1)C2`: the inhibitory constant (Ki) was determined as 4.1 nM in series [5]; 165 nM in series [6]; 1020 nM in [7]; 370 nM in series [8]; 13100 nM in series [9]. The fold change (FC) in series [10] stood at 40.2.

A word on the logD: it is lipophilicity at a set pH, counting ionised and neutral species. As usually defined, the chromatographic logD is a lipophilicity value derived from retention on a column. A high value points to higher lipophilicity. As usually defined, the Ki is the dissociation constant of the complex between target and ligand, obtained from inhibition or displacement. High values mean lower affinity, low ones higher affinity.

Values taken from ChEMBL document CHEMBL1155929, “3-(4-(6-Fluoroalkoxy-3,4-dihydroisoquinoline-2(1H)-yl)cyclohexyl)-1H-indole-5-carbonitriles for SERT imaging: chemical synthesis, evaluation in vitro and radiofluorination” (Bioorg Med Chem Lett, 2008).
